# Entries after “also recorded” stand apart in the source; their conditions may differ. Where no end group is shown, it is not given here.
# Key:
# [1] = tested on: EGFR phosphorylation, Akt and Erk1/2 phosphorylation in HT29 cells; experiment: effect of peptide on cell signaling, western blot; type: cell-based, human; details: 5 and 100 μM, 10, 20 and 120 min
# Procedure, shortened: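 HT29 cells held in serum-free medium for 16 h, then exposed to Cy5.5-labeled peptide at 5 or 100 μM for 10, 20 or 120 min. EGF at 100 ng/ml for the same times served as reference. Cells lysed in RIPA with protease inhibitors, followed by SDS gel electrophoresis, PVDF transfer and chemiluminescent immunoblotting. Probes: EGFR, phospho-EGFR, AKT, phospho-AKT (S473), ERK1/2, phospho-ERK1/2 and tubulin.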
# human colonic dysplasia = experiment: binding of peptide and antibody to human colonic specimens, confocal microscopy
# Procedure, shortened: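 Human colonic biopsies from routine colonoscopy, frozen in OCT, cut at 10 μm. Sections incubated with 5 μM Cy5.5-labeled peptide in PBS for 10 min at RT, then rabbit anti-EGFR (1:1000) overnight at 4 °C and AF488 goat anti-rabbit (1:500) 1 h at RT. Sections fixed in 4% PFA and mounted with DAPI; confocal imaging at 20×. Mean intensity taken from three 30×30 μm² boxes within surface epithelium per specimen. Histology reviewed by GI pathologist.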
# [2] = tested on: spontaneous colonic adenomas in CPC;Apc mice; experiment: in vivo near-infrared fluorescence endoscopy of colon in CPC; set-up: species or system mouse; details: for target-to-background ratio, flat lesions / target-to-background ratio, polyps: 1.5 ml, 5 min incubation; for target-to-background ratio, flat lesions: flat lesions n=15, 5 mice; for target-to-background ratio, polyps: polyps n=15, 5 mice; for T/B ratio (log2), flat lesions / T/B ratio (log2), polyps: mean±s.d., n=15
# Procedure, shortened: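 CPC;Apc mice (Cdx2-Cre, floxed Apc allele), n=5, aged 7–10 months, under 2–4% isoflurane in oxygen by nose cone. Colon rinsed with water under white light. Cy5.5-labeled peptides (100 μM) delivered topically through the endoscope channel and left 5 min, then unbound peptide rinsed off. Imaging with small-animal NIR fluorescence endoscope; lesions excised for H&E. T/B ratios log-transformed; fold-change taken as anti-log of difference.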
# [3] = tested on: human dysplastic colorectal polyps; details: FITC-labeled, confocal endomicroscopy; cited from earlier work
# [4] = fluorescence spectra of Cy5.5-labeled peptides; type: physicochemical; details: 10 μM in PBS, λex=671 nm
# HT29 cells [5] = experiment: apparent association time constant, flow cytometry; type: binding, human; details: from k, 5 μM QRH*-Cy5.5, 4 °C
# Procedure, shortened: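 HT29 cells detached with PBS-based dissociation buffer; ~10^5 cells incubated with 5 μM Cy5.5-labeled test peptide at 4 °C for intervals from 0 to 20 min. Cells washed in cold PBS, fixed in 4% PFA and analysed by flow cytometry. Median fluorescence taken as a ratio to cells without peptide at each time point. Rate constant k fitted to y(t)=Imax[1−exp(−kt)]. Six independent experiments.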
# [6] = tested on: dysplastic crypts in polyps; experiment: binding to dysplastic crypts in mouse polyp specimens, immunofluorescence; details: optimal cutting temperature-embedded mouse specimens
# Procedure, shortened: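 Mouse polypoid dysplasia frozen in OCT and cut at 10 μm. Sections stained with goat anti-mouse anti-EGFR (1:1000) plus AF488-labeled secondary antibody, washed in PBS, fixed in 4% PFA for 10 min and mounted with DAPI. Confocal microscopy used; adjacent sections stained with H&E.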
# [7] = tested on: EGFR in HT29 cells (siCL vs siEGFR); experiment: siRNA knockdown of EGFR, confocal microscopy of peptide binding; type: cell-based, human; details: for intensity siCL vs siEGFR (in words): HT29, confocal; for binding/intensity in HT29 knockdown cells (siEGFR) / binding to control HT29 cells (siCL): confocal; for binding/intensity in HT29 knockdown cells (siEGFR): EGFR-targeting siRNA; for binding to control HT29 cells (siCL): nontargeting siRNA
# Procedure, shortened: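 HT29 cells, with penicillin–streptomycin omitted, transfected using DharmaFECT with EGFR-targeting or nontargeting pool siRNA. Cells incubated with Cy5.5-labeled test and control peptides, then fixed in 4% PFA or methanol. Stained with mouse anti-EGFR (1:1000) overnight at 4 °C, then AF488 goat anti-mouse (1:500) 1 h at RT. Mounted with DAPI; confocal imaging with 63× oil objective.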
# SW620 cells = experiment: confocal fluorescence microscopy of peptide binding, SW620; type: cell-based, human; details: 5 μM peptide, 3 min at RT; SW620 low EGFR expression
# Procedure, shortened: (§1)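 HT29 cells kept in McCoy's medium; SW480 and SW620 cells in DMEM. All with 10% FBS and 1% penicillin–streptomycin at 37 °C, 5% CO2. ~10^3 cells grown on coverslips to ~80% confluence, washed in PBS and incubated with 5 μM Cy5.5-labeled test or control peptide for 3 min at RT. Cells washed, fixed in 4% PFA for 5 min and mounted with DAPI; confocal imaging with 63× oil objective. Intensities quantified from five cells in two independent images.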
# SW480 cells = experiment: confocal fluorescence microscopy of peptide binding, SW480; type: cell-based, human; details: 5 μM peptide, 3 min at RT; SW480 medium EGFR expression
# Procedure, shortened: as §1
# HT29 cells [8] = experiment: confocal fluorescence microscopy of peptide binding, HT29; type: cell-based, human; details: 5 μM peptide, 3 min at RT; HT29 high EGFR expression
# Procedure, shortened: as §1
# [9] = target: Epidermal growth factor receptor (EGFR) (human (endogenous in HT29, SW480, SW620), UniProt P00533 25-1210); experiment: immunostaining of cells or tissue
# [10] = NIR endoscopy, topical 100 μM, 5 min
# [11] = anti-log of difference in log-transformed data
Molecule,EGFR phosphorylation / downstream signaling [1],"target-to-background ratio, flat lesions ([2]; topical 100 μM)","target-to-background ratio, polyps ([2]; topical 100 μM)",peak emission [4],"fluorescence signal from flat lesions [2, 10]","fluorescence signal from polyp [2, 10]","T/B ratio (log2), flat lesions ([2]; topical 100 μM)","T/B ratio (log2), polyps ([2]; topical 100 μM)",intensity siCL vs siEGFR (in words) [7],binding/intensity in HT29 knockdown cells (siEGFR) [7],binding to control HT29 cells (siCL) [7],also measured
QRHKPRE,No downstream signaling was observed; also recorded: lack of cytoplasmic signaling,2.7±0.7,4.0±1.7,,,,,,,,,"mean fluorescence intensity, dysplasia compared with normal (human colonic dysplasia; 5 μM, 10 min at RT, dysplasia n=29, normal n=15): 19.4 fold"
VRPMPLQ,,,,,,,,,,,,detection of dysplastic colorectal polyps [3]: used to detect human dysplastic colorectal polyps in vivo with confocal endomicroscopy
QRHKPRE [QRH*-Cy5.5],no evidence of either EGFR phosphorylation or downstream phosphorylation of Akt and Erk1/2,2.7±0.7,4.0±1.7,710 nm,Several flat lesions are seen on fluorescence; also recorded: presence of flat lesions,increased intensity from the polyp in a heterogeneous pattern,1.39±0.34 log2,1.90±0.60 log2,significantly higher intensities for siCL-transfected HT29 cells,Reduced fluorescence intensity,bind strongly to the surface; also recorded: strong binding,"area under ROC curve (AUC) (human colonic dysplasia; dysplasia vs normal, n=29 and 15): 0.94; time scale for binding (HT29 cells [5]): 2.46 min; signal from normal colonic mucosa [2, 10]: minimal background; mean fold difference of T/B ratio QRH*-Cy5.5 vs PEH*-Cy5.5, flat lesions [2, 11]: 2.05; mean fold difference of T/B ratio QRH*-Cy5.5 vs PEH*-Cy5.5, polyps [2, 11]: 2.43; difference in results between QRH*-Cy5.5 and PEH*-Cy5.5 (target-to-background) ([2]; topical 100 μM, 5 min): significant; binding to dysplastic crypts in polyps [6]: increased fluorescence intensity"
PEHKRRQ [PEH*-Cy5.5],,,,710 nm,Minimal signal,Minimal signal,0.36±0.47 log2,0.62±0.77 log2,nonsignificant decrease,minimal binding,minimal binding,binding to cell surface (SW620) (SW620 cells): Minimal binding; binding to cell surface (SW480) (SW480 cells): Minimal binding; binding to cell surface (HT29) (HT29 cells [8]): Minimal binding
QRHKPREGGGSK(Cy5.5)-NH2 [QRH*-Cy5.5],,,,,,,,,,,,"fold change of fluorescence intensity, siCL- vs. siEGFR-transfected cells [9]: 3.2 fold"
